Converted amounts (≈) assume the structure as drawn. The source made the active and inactive calls. The rule behind the calls is not given here.
What was measured:
Candida albicans [1] = assay: Antifungal activity against Candida albicans ATCC 10231 assessed as growth inhibition after 48 hrs by two-fold serial dilution assay; type: functional; details: ATCC 10231, 48 h
How it was run: (§1)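 Twofold serial broth dilution run on compounds giving inhibition zones of 13 mm or more. Organisms pre-grown in suitable broth at 37 °C, 24 h for bacteria and 48 h for fungi. Dilution series 200, 100, 50, 25, 12.5, 6.25. Each 5 mL tube inoculated with 0.1 mL and incubated 37 °C for 48 h. Tubes scored for presence or absence of growth.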

Escherichia coli [2] = assay: Bactericidal activity against Escherichia coli ATCC 25922 after 18 hrs; type: functional; details: ATCC 25922, 18 h
How it was run: (§2)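 Continuation of the broth-dilution MIC test. A loopful from each tube without visible growth spread on a quarter of a Mueller-Hinton agar plate and incubated 18 h. Lowest concentration giving no growth on subculture taken as the MBC.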

Bacillus spizizenii [3] = assay: Antibacterial activity against Bacillus subtilis ATCC 6633 assessed as growth inhibition at 1 mg/mL after 24 hrs by agar-cup diffusion method; type: functional; details: ATCC 6633, 24 h, read-out: DIZ
How it was run: (§3)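 Agar-cup diffusion: 1 mL of 6 h broth culture seeded per 100 mL molten sterile agar at 45 °C and poured into plates. 8 mm cups cut, each filled with 0.1 mL of 1 mg/mL test solution. Incubated 37 °C for 24 h, 48 h for C. albicans. DMSO control per organism. Inhibition zone diameter in mm, mean of three measurements.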

Pseudomonas aeruginosa [4] = assay: Antibacterial activity against Pseudomonas aeruginosa ATCC 27853 assessed as growth inhibition at 1 mg/mL after 24 hrs by agar-cup diffusion method; type: functional; details: ATCC 27853, 24 h, read-out: DIZ; how it was run: as §3
Escherichia coli [5] = assay: Antibacterial activity against Escherichia coli ATCC 25922 assessed as growth inhibition after 48 hrs by two-fold serial dilution assay; type: functional; how it was run: as §1
Bacillus spizizenii [6] = assay: Bactericidal activity against Bacillus subtilis ATCC 6633 after 18 hrs; type: functional; details: ATCC 6633, 18 h; how it was run: as §2
Candida albicans [7] = assay: Antifungal activity against Candida albicans ATCC 10231 assessed as growth inhibition at 1 mg/mL after 48 hrs by agar-cup diffusion method; type: functional; details: ATCC 10231, 48 h, read-out: DIZ; how it was run: as §3
Staphylococcus aureus [8] = assay: Antibacterial activity against Staphylococcus aureus ATCC 6538 assessed as growth inhibition at 1 mg/mL after 24 hrs by agar-cup diffusion method; type: functional; details: ATCC 6538, 24 h, read-out: DIZ; how it was run: as §3
Staphylococcus aureus [9] = assay: Antibacterial activity against Staphylococcus aureus ATCC 6538 assessed as growth inhibition after 48 hrs by two-fold serial dilution assay; type: functional; how it was run: as §1
Bacillus spizizenii [10] = assay: Antibacterial activity against Bacillus subtilis ATCC 6633 assessed as growth inhibition after 48 hrs by two-fold serial dilution assay; type: functional; how it was run: as §1
Escherichia coli [11] = assay: Antibacterial activity against Escherichia coli ATCC 25922 assessed as growth inhibition at 1 mg/mL after 24 hrs by agar-cup diffusion method; type: functional; details: ATCC 25922, 24 h, read-out: DIZ; how it was run: as §3
Staphylococcus aureus [12] = assay: Bactericidal activity against Staphylococcus aureus ATCC 6538 after 18 hrs; type: functional; details: ATCC 6538, 18 h; how it was run: as §2
Aspergillus niger = assay: Antifungal activity against Aspergillus niger assessed as growth inhibition at 1 mg/mL after 24 hrs by agar-cup diffusion method; type: functional, organism-based; how it was run: as §3
Pseudomonas aeruginosa [13] = assay: Antibacterial activity against Pseudomonas aeruginosa ATCC 27853 assessed as growth inhibition after 48 hrs by two-fold serial dilution assay; type: functional; how it was run: as §1
Pseudomonas aeruginosa [14] = assay: Bactericidal activity against Pseudomonas aeruginosa ATCC 27853 after 18 hrs; type: functional; details: ATCC 27853, 18 h; how it was run: as §2

Row | Molecule | MIC (Candida albicans [1]) | MBC (Escherichia coli [2]) | zone of inhibition at 1000 µg/mL (Bacillus spizizenii [3]) | zone of inhibition at 1000 µg/mL (Pseudomonas aeruginosa [4]) | MIC (Escherichia coli [5]; ATCC 25922, 48 h) | MBC (Bacillus spizizenii [6]) | zone of inhibition at 1000 µg/mL (Candida albicans [7]) | zone of inhibition at 1000 µg/mL (Staphylococcus aureus [8]) | MIC (Staphylococcus aureus [9]; ATCC 6538, 48 h) | MIC (Bacillus spizizenii [10]; ATCC 6633, 48 h) | zone of inhibition at 1000 µg/mL (Escherichia coli [11]) | MBC (Staphylococcus aureus [12]) | growth inhibition (GI) (Aspergillus niger) | MIC (Pseudomonas aeruginosa [13]; ATCC 27853, 48 h) | MBC (Pseudomonas aeruginosa [14]) | MIC (Escherichia coli [5]) | MIC (Pseudomonas aeruginosa [13]) | MIC (Staphylococcus aureus [9]) | MIC (Bacillus spizizenii [10])
1 | Clc1ccccc1C(c1ccccc1)(c1ccccc1)n1ccnc1 [CLOTRIMAZOLE] | 6.25 µg/mL (≈ 18.1 µM) | – | – | – | – | – | – | – | – | – | – | – | – | – | – | – | – | – | –
2 | CCOC(=O)c1sc(/N=C/c2ccco2)nc1C | – | 50 µg/mL (≈ 189 µM) | > 13 mm | > 13 mm | 25 µg/mL (≈ 94.6 µM) | 200 µg/mL (≈ 757 µM) | > 13 mm | > 13 mm | 50 µg/mL (≈ 189 µM) | 100 µg/mL (≈ 378 µM) | > 13 mm | 100 µg/mL (≈ 378 µM) | inactive | – | – | – | – | – | –
3 | CC1(C)S[C@@H]2[C@H](NC(=O)[C@H](N)c3ccccc3)C(=O)N2[C@H]1C(=O)O.O.O.O [AMPICILLIN TRIHYDRATE] | – | – | – | – | 6.25 µg/mL | – | – | – | 6.25 µg/mL | 12.5 µg/mL | – | – | – | 12.5 µg/mL | – | – | – | – | –
4 | Cc1nc(NC(=S)Nc2ccccc2)sc1C(=O)NN | – | 100 µg/mL (≈ 325 µM) | > 13 mm | > 13 mm | 100 µg/mL (≈ 325 µM) | 200 µg/mL (≈ 651 µM) | > 13 mm | > 13 mm | 50 µg/mL (≈ 163 µM) | 100 µg/mL (≈ 325 µM) | > 13 mm | 100 µg/mL (≈ 325 µM) | inactive | – | – | – | – | – | –
5 | CCOC(=O)c1sc(NC(=S)NC2CCCCC2)nc1C | – | 100 µg/mL (≈ 305 µM) | > 13 mm | > 13 mm | 50 µg/mL (≈ 153 µM) | 200 µg/mL (≈ 611 µM) | > 13 mm | > 13 mm | 50 µg/mL (≈ 153 µM) | 100 µg/mL (≈ 305 µM) | > 13 mm | 100 µg/mL (≈ 305 µM) | inactive | – | – | – | – | – | –
6 | CCOC(=O)c1sc(NC=O)nc1C | – | – | > 13 mm | > 13 mm | – | 200 µg/mL (≈ 934 µM) | > 13 mm | > 13 mm | 100 µg/mL (≈ 467 µM) | 100 µg/mL (≈ 467 µM) | > 13 mm | 200 µg/mL (≈ 934 µM) | inactive | – | – | – | – | – | –
7 | CCOC(=O)c1sc(/N=C/c2cccs2)nc1C | – | 100 µg/mL (≈ 357 µM) | > 13 mm | > 13 mm | 50 µg/mL (≈ 178 µM) | 200 µg/mL (≈ 713 µM) | > 13 mm | > 13 mm | 100 µg/mL (≈ 357 µM) | 100 µg/mL (≈ 357 µM) | > 13 mm | 200 µg/mL (≈ 713 µM) | inactive | – | – | – | – | – | –
8 | C[C@@H]1[C@H](O)[C@@H](C)/C=C/C=C/C=C/C=C/C=C/C=C/C=C/[C@H](O[C@@H]2O[C@H](C)[C@@H](O)[C@H](N)[C@@H]2O)C[C@@H]2O[C@](O)(C[C@@H](O)C[C@@H](O)[C@H](O)CC[C@@H](O)C[C@@H](O)CC(=O)O[C@H]1C)C[C@H](O)[C@H]2C(=O)O [AMPHOTERICIN B] | 1.56 µg/mL (≈ 1.69 µM) | – | – | – | – | – | – | – | – | – | – | – | – | – | – | – | – | – | –
9 | Cc1nc(NC(=S)NC2CCCCC2)sc1C(=O)NN | – | 100 µg/mL (≈ 319 µM) | > 13 mm | > 13 mm | 50 µg/mL (≈ 160 µM) | 100 µg/mL (≈ 319 µM) | > 13 mm | > 13 mm | 100 µg/mL (≈ 319 µM) | 100 µg/mL (≈ 319 µM) | > 13 mm | 100 µg/mL (≈ 319 µM) | inactive | 100 µg/mL (≈ 319 µM) | 200 µg/mL (≈ 638 µM) | – | – | – | –
10 | GENTAMICIN | – | – | – | – | – | – | – | – | – | – | – | – | – | – | – | 3.12 µg/mL | 12.5 µg/mL | 3.12 µg/mL | 12.5 µg/mL
11 | CCOC(=O)c1sc(NC(=S)Nc2ccc(C)cc2)nc1C | – | 100 µg/mL (≈ 298 µM) | > 13 mm | > 13 mm | 50 µg/mL (≈ 149 µM) | 100 µg/mL (≈ 298 µM) | > 13 mm | > 13 mm | 50 µg/mL (≈ 149 µM) | 100 µg/mL (≈ 298 µM) | > 13 mm | 50 µg/mL (≈ 149 µM) | inactive | 100 µg/mL (≈ 298 µM) | 200 µg/mL (≈ 596 µM) | – | – | – | –

Reference: ChEMBL document CHEMBL3124924, “Bifunctional ethyl 2-amino-4-methylthiazole-5-carboxylate derivatives: synthesis and in vitro biological evaluation as antimicrobial and anticancer agents” (2014)
